In ChEMBL document CHEMBL1141552, “Synthesis and antitubercular activity of 7-(R)- and 7-(S)-methyl-2-nitro-6-(S)-(4-(trifluoromethoxy)benzyloxy)-6,7-dihydro-5H-imidazo[2,1-b][1,3]oxazines, analogues of PA-824” (Bioorg Med Chem Lett, 2008):

Experiments:
Format in all cases: functional
[1] = system: Mycobacterium tuberculosis; assay: Antitubercular activity against Mycobacterium tuberculosis H37Rv T3 nitroreductase mutant
Method in brief: (§1)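 Broth dilution MIC99 against Mtb H37Rv (ATCC 27294) and its H37Rv mutants under aerobic conditions. Compound stocks were made in DMSO at 20 mM.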

[2] = system: Mycobacterium tuberculosis; assay: Antitubercular activity against Mycobacterium tuberculosis H37Rv 5A1 nitroreductase mutant; method in brief: as §1
[3] = system: Mycobacterium tuberculosis; assay: Antitubercular activity against Mycobacterium tuberculosis H37Rv T2 nitroreductase mutant; method in brief: as §1

Measured: MIC

C[C@H]1Oc2nc([N+](=O)[O-])cn2C[C@@H]1OCc1ccc(OC(F)(F)F)cc1
>100 µM: all assays above

C[C@@H]1Oc2nc([N+](=O)[O-])cn2C[C@@H]1OCc1ccc(OC(F)(F)F)cc1
>100 µM: all assays above

O=[N+]([O-])c1cn2c(n1)OC[C@@H](OCc1ccc(OC(F)(F)F)cc1)C2 [PRETOMANID]
>100 µM: all assays above
